The results in this text go back to ChEMBL document CHEMBL1144579, “Synthesis and antiparasitic evaluation of bis-2,5-[4-guanidinophenyl]thiophenes” (Eur J Med Chem, 2007).

The source made the active and inactive calls. The calls are words filed in the database; no cut-off is given here.

Test [1] relates to Trypanosoma brucei rhodesiense. The test is described as follows: Antiparasitic activity against Trypanosoma brucei rhodesiense STIB900. Format: functional, organism-based. In outline:
(§1)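 In vitro IC50s against T. b. rhodesiense STIB900 and P. falciparum K1 are means of at least two independent experiments. The IC50 values averaged for each compound were within a factor of two of each other.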

For another test, the system named is L6. Nature of the test: Cytotoxicity against rat L6 cells by alamar blue assay. The format is cell-based.
The subject of a further test is Trypanosoma cruzi. The test is described as follows: Antiparasitic activity against Trypanosoma cruzi Tulahuen LacZ C4. The format is functional, organism-based.
Another test has as its system Leishmania donovani. Nature of the test: Antiparasitic activity against Leishmania donovani. The format is functional, organism-based.
In a further test the test system is Plasmodium falciparum. The test is described as follows: Antiparasitic activity against Plasmodium falciparum K1. The format is functional, organism-based. In outline:
as §1

The subject of test [2] is Mus musculus. Nature of the test: Survival of Trypanosoma brucei rhodesiense STIB900 infected mouse at 5 mg/kg, ip administered for 4 days. The format is functional. The settings on record: route intraperitoneal.
Test [3] has as its system Mus musculus. Nature of the test: Survival of Trypanosoma brucei rhodesiense STIB900 infected mouse at 20 mg/kg, ip administered for 4 days. The conditions noted are these: route intraperitoneal. Format: functional.
Test [4] deals with Trypanosoma brucei rhodesiense. Nature of the test: Antitrypanosomal activity in Trypanosoma brucei rhodesiense STIB900 infected mouse at 20 mg/kg, ip administered for 4 days. Format: functional, organism-based. Further details: dose 20 mg/kg.

The IC50 is the concentration that inhibits the measured activity by half. A high value points to weaker potency in that assay.

`N=C(Nc1ccc(-c2ccc(-c3ccc(NC(=N)NC4CCCCC4)cc3)s2)cc1)NC1CCCCC1`: the IC50 in test [1] worked out at 0.354 µM; in the test on L6, 4.3 µM; in the test with Trypanosoma cruzi it was 1.7 µM; with Leishmania donovani, 2.5 µM; in the test on Plasmodium falciparum, 0.16 µM.
As to `CC(C)NC(=N)Nc1ccc(-c2ccc(-c3ccc(NC(=N)NC(C)C)cc3)s2)cc1`, the IC50 in test [1] was found to be 0.116 µM; in the test on L6, 69.4 µM; in the test with Trypanosoma cruzi, 28.2 µM; in the test on Leishmania donovani, 11 µM; with Plasmodium falciparum it was 0.107 µM. This compound returned a Survival with Mus musculus [2] above 34 days.
On to `N=C(N)c1ccc(OCCCCCOc2ccc(C(=N)N)cc2)cc1` [PENTAMIDINE], for which the IC50 in the test on Trypanosoma cruzi amounted to 5.35 µM; with Leishmania donovani, 1.9 µM. The Survival with Mus musculus [3] came to 40.8 days. Besides, the outcome in test [4] was inactive.
The matching figures for `N=C(N)c1ccc(-c2ccc(-c3ccc(C(=N)N)cc3)o2)cc1` [FURAMIDINE]: 23.3 µM, 2.8 µM, above 52.5 days and “inactive”.
In the test on L6, `CCN(CC)CCCC(C)Nc1ccnc2cc(Cl)ccc12` (centres undefined) [CHLOROQUINE] returned an IC50 of 188 µM.
With `N=C(N)Nc1ccc(-c2ccc(-c3ccc(NC(=N)N)cc3)s2)cc1`, the IC50 in test [1] was 0.028 µM; in the test on L6 it was 100 µM; in the test on Trypanosoma cruzi, 154 µM; in the test on Leishmania donovani it was 6.7 µM; with Plasmodium falciparum, 0.0036 µM. Moreover, the Survival in the test on Mus musculus [3] stood at 43 days. The outcome in test [4] was inactive.
`N=C(Nc1ccc(-c2ccc(-c3ccc(NC(=N)NC4CCCC4)cc3)s2)cc1)NC1CCCC1`: the half-maximal inhibitory concentration (IC50) came out at 0.306 µM in test [1]; 15.9 µM in the test on L6; 8.4 µM in the test with Trypanosoma cruzi; 1.5 µM in the test with Leishmania donovani; 0.134 µM with Plasmodium falciparum. Also, the Survival in the test on Mus musculus [3] is above 39.5 days.
For `CNC(=N)Nc1ccc(-c2ccc(-c3ccc(NC(=N)NC)cc3)s2)cc1`, the IC50 in test [1] was found to be 0.0062 µM; in the test with L6, 54.3 µM; with Trypanosoma cruzi it was 30.5 µM; with Leishmania donovani, 6.2 µM; in the test on Plasmodium falciparum, 0.023 µM. In the test with Mus musculus [3], this compound registered a Survival above 40.25 days.
Regarding `N=C(Nc1ccccc1)Nc1ccc(-c2ccc(-c3ccc(NC(=N)Nc4ccccc4)cc3)s2)cc1`, the concentration for half-maximal inhibition (IC50) worked out at 1.9 µM in test [1]; 2.5 µM in the test with L6; 9.9 µM in the test with Trypanosoma cruzi; 35 µM in the test on Leishmania donovani; 0.154 µM in the test on Plasmodium falciparum.
With `Cc1ccc(NC(=N)Nc2ccc(-c3ccc(-c4ccc(NC(=N)Nc5ccc(C)cc5)cc4)s3)cc2)cc1`, the 50% inhibitory concentration (IC50) came out at 0.573 µM in test [1]; 1.1 µM in the test with L6; 3.7 µM in the test on Trypanosoma cruzi; 16 µM with Leishmania donovani; 0.0427 µM with Plasmodium falciparum.
